MEKK2 mut-MEK5: signal of MEK5 binding to mutant human MEKK2 PB1 domain. hit rate 0.35% among 290,000. bead flow cytometry, Alexa488-MEK5 binding to MEKK2 mutant. percent response, % at 10 µM; in the data active means percent response above about 24%, passing the limit was not always enough
MEKK2 WT-MEK5: raises or lowers MEK5 binding to wildtype human MEKK2 PB1 domain; Q9Y2U5; bead flow cytometry, Alexa488-MEK5 binding to MEKK2 WT; actives lie on both sides; binding response (% of control), % at 10 µM; hit rate 1.1% among 290,000; AID 1531; in the data active means binding response below about 67% or above about 130%
PREPL inhibitor: inhibits the human prolyl oligopeptidase-like enzyme; Q4J6C6; recombinant PREPL, fluorescence polarization activity-based probe; inhibition, % at 5.96 µM; hit rate 0.68% among 320,000; AID 2751; in the data active means inhibition above about 43%;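 further: 0% = enzyme with DMSO and 100% = wells lacking enzyme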
Target sequence (Q4J6C6 whole entry, looked up): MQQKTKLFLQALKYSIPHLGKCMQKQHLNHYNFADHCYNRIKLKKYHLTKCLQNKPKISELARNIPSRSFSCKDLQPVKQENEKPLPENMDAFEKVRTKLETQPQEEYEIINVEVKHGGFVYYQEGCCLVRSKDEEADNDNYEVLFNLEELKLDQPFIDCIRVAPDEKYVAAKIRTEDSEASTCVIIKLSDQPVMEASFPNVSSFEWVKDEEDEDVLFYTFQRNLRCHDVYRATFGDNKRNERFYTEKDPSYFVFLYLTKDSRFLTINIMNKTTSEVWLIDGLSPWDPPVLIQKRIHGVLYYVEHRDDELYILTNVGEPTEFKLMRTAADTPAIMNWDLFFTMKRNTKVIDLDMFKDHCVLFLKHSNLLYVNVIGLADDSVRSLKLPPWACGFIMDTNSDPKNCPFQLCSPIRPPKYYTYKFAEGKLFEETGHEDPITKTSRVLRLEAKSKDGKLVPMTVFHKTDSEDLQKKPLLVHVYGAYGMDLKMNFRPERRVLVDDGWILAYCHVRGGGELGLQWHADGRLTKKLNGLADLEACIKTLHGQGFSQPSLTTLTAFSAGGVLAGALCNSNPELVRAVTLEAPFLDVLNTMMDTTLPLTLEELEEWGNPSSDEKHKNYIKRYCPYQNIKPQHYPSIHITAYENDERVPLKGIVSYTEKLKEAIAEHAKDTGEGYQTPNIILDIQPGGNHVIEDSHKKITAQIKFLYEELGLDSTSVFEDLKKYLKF
UBC13 polyUb: human UBC13 polyubiquitination inhibition; P61088; UBC13 polyubiquitin chain formation, TR-FRET; inhibition, % at 20 µM; hit rate 0.47% among 330,000; AID 485273; in the data active means inhibition above about 45%, passing the limit was not always enough
MEKK3 PB1 HTS: MEKK3-MEK5 PB1 interaction, increase or decrease; Q99759; bead-based flow cytometry, Alexa488-MEK5 binding to MEKK3; actives lie on both sides; 0 = blocked by unlabeled MEK5, 100 = vehicle; binding response (% of control), % at 10 µM; hit rate 1.4% among 290,000;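 active means binding response more than 3 SD above or below the average of its plate-row segment, actives on both sides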;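 further: Alexa488 bead fluorescence after subtracting the streptavidin-only scavenger bead signal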
Apaf-1 inh: inhibitors of human Apaf-1 apoptosome; O14727; reconstituted apoptosome caspase-3 activity, DEVD-Rh110 fluorescence; inhibition, % at 20 µM; hit rate 0.71% among 330,000; active means inhibition of at least 40% at 20 µM;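 further: plate controls were DMSO wells for no effect and DEVD-CHO caspase inhibitor wells for full effect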
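Material: reconstituted apoptosome with Apaf-1, cytochrome c, caspase-9, procaspase-3, dATP; medium: pH 7.5 Hepes buffer with CHAPS, BSA, DTT; also added: cytochrome c and DEVD-Rh110 substrate; timing: 30 min plus 50 min, RT; signal: Rh110 fluorescence intensity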
MEKK2wt confirm: raises or lowers MEK5 binding to wildtype human MEKK2, retest. bead flow cytometry, Alexa488-MEK5 binding to MEKK2 WT; actives lie on both sides. AID 1892. binding response (% of control), % at 10 µM. hit rate 2.4% among 5,900. shares compounds with MEKK3 PB1 HTS; in the data active means binding response below about 16% or above about 210%; inactive means in between
MEKK2mut confirm: signal of MEK5 binding to mutant human MEKK2, retest; bead flow cytometry, Alexa488-MEK5 binding to MEKK2 mutant; shares compounds with MEKK3 PB1 HTS; hit rate 2% among 5,900; percent response, % at 10 µM; in the data active means percent response mostly above about 71%, no sharp cut-off; inactive means mostly below about 38%;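 further: higher means compound restores mutant binding toward wildtype level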
MEKK3-MEK5 inh: MEKK3-MEK5 PB1 inhibition, single concentration confirmation; bead flow cytometry, Alexa488-MEK5 binding to MEKK3; active compounds read low; shares compounds with MEKK3 PB1 HTS; hit rate 1.8% among 5,900; binding response (% of control), % at 10 µM; AID 1894;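 active means binding response below 72% of control, or above a set upper limit, though filed actives all read lower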;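 further: 100% = DMSO only wells and 0% = binding blocked by excess unlabeled MEK5; lower values mean stronger disruption of MEK5 binding to MEKK3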
* marks the source's active call; other numbers are inactive results; nt = no result shown; [ ] = dose if it differs, or a comment. This is a sample that favours compounds with a hit; in the whole collection about 3.1% have one here.

SMILES	MEKK2 mut-MEK5	MEKK2 WT-MEK5	PREPL inhibitor	UBC13 polyUb	MEKK3 PB1 HTS	Apaf-1 inh	MEKK2wt confirm	MEKK2mut confirm	MEKK3-MEK5 inh
CCOC(=O)c1ccc(NS(=O)C23CC4CC(CC(C4)C2)C3)cc1 (centres undefined)	-35	-6.0*[inhibitor]	5	-4	97	1	105	-1	103
O=S(=O)(c1cccc2nsnc12)N1CCN(c2ccccc2F)CC1	-6	87	-10	4	82	10	nt	nt	nt
CNC(=S)N/N=C(\C)c1ccccc1	28	128	-1	1	132*	-4	109	2	103
CCOC(=O)/C(N=Nc1c(Br)cc(Br)cc1Br)=C(\C)O	5	120	11	6	126*	14	95	3	93
COc1ccc(N=c2oc3ccc(OC)cc3cc2-c2nc3ccccc3[nH]2)cc1	5	105	-9	-7	124*	0	101	6	100
COc1ccccc1CNC(=O)c1ccc(OCc2c(C)noc2C)c(OC)c1	-42	1.0*[inhibitor]	1	-8	2.0*[inhibitor]	14	105	1	102
Cc1cc(C(=O)c2cnc(/N=C/N(C)C)s2)cc(C)c1O	-17	0.0*[inhibitor]	4	-25	0.0*[inhibitor]	16	109	4	104
O=C1C(=Cc2ccc(Br)o2)C(=O)c2ccccc21	0	98	-3	nt	138*	nt	105	1	106
COc1ccc(S(=O)(=O)N2CCOC2CNC(=O)C(=O)NCCN2CCOCC2)cc1 (centres undefined)	9	110	1	2	103	7	nt	nt	nt
CC1CCCCC1NC(=O)c1cccc(S(=O)(=O)N2CCN(Cc3ccccc3)CC2)c1 (centres undefined)	nt	nt	11	-8	nt	23	nt	nt	nt
CCCN(CC(=O)Nc1ccccc1OC)C(=O)Cc1ccc2c(c1)CCC2	nt	nt	5	17	nt	4	nt	nt	nt
Cc1ccc(Cn2cc(/C=N/Nc3ccc([N+](=O)[O-])cn3)c3ccccc32)cc1	15	53*[inhibitor]	12	-69	98	2	100	-4	98
O=C1Nc2c(Br)cccc2C1=O	nt	nt	1	-4	nt	-6	nt	nt	nt
Cc1ccccc1OCC(=O)Nc1ccc(N2CCN(S(C)(=O)=O)CC2)cc1	4	112	22	6	104	8	nt	nt	nt
CC(=O)NCCNC(=O)c1oc2ccccc2c1CSc1ncn[nH]1	-4	86	-7	-18	75*[inhibitor]	-2	96	-6	97
c1ccc2c(-c3cn4ccccc4n3)c[nH]c2c1	2	63*[inhibitor]	9	8	100	-3	115	19	108
CCC(CC)C(=O)Nc1nnc(S(=O)(=O)N2CCCc3ccccc32)s1	0	100	9	-11	103	20	nt	nt	nt
Cn1c(NCC(O)c2ccccc2)nc2c1c(=O)n(Cc1ccc(Cl)cc1)c(=O)n2C (centres undefined)	-11	89	14	8	78*[inhibitor]	-6	110	5	110
CC1Sc2ccc(S(=O)(=O)CCC(=O)N(C)Cc3ccccc3)cc2NC1=O (centres undefined)	3	99	2	1	99	9	nt	nt	nt
C[C@H]1CN=C2N(CCNC(=O)CCC3CCCCC3)[C@H](Cc3ccc(O)cc3)CN21	12	109	5	10	96	-2	nt	nt	nt
CC(=O)Nc1ccc(-c2nc3c(C)cccc3[nH]2)cc1	-14	3.0*[inhibitor]	0	4	3.0*[inhibitor]	0	114	6	104
Cc1cccc(CN2CCc3c([nH]c4ccccc34)C2)c1	10	106	10	5	101	9	nt	nt	nt

Screening results: PubChem BioAssay, several laboratories
